Test results taken from ChEMBL document CHEMBL3272058, “Synthesis, structure, and reactivity of adenosine cyclic 3',5'-phosphate benzyl triesters” (J Med Chem, 1977).

Key:
[1] = test system: C6; test: Morphological alteration in rat C6 cells at 10^-3 M after 90 mins by microscopy; assay type: ADME, cell-based; settings: c6, 1.5 h, 1000 µM
How it was run: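 Near-confluent C6 rat glioma cultures (about 5-9 x 10^5 cells per plate), grown in DME with 10% newborn calf serum, were given 10^-3 M of each triester with theophylline. After 90 min on a shaking table, morphological change was scored microscopically as the percentage of altered cells. + means 90-95% and - means 0% differentiation.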

[2] = organism: Bos taurus; test: Activation of bovine brain cAMP-dependent protein kinase assessed as transfer of p32 to histone using [gamma-32P]ATP at 10^-6 M relative to cAMP triester
How it was run: (§1)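 Bovine brain cAMP-dependent protein kinase was purified by DEAE-cellulose chromatography (about 1000 units/mg). The 0.2 mL mix held 50 mM Mops pH 6.5, 5 mM MgCl2, 7 mM mercaptoethanol, [γ-32P]ATP (1.3 Ci/mmol), 60 µg calf thymus histones, 15-25 µg kinase and triester or cAMP. It ran 5 min at 30 °C, reading 32P in acid-precipitable histones. Value is test-compound activity divided by cAMP activity.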

[3] = organism: Bos taurus; test: Activation of bovine brain cAMP-dependent protein kinase assessed as transfer of p32 to histone using [gamma-32P]ATP at 10^-7 M relative to cAMP triester; how it was run: as §1
[4] = organism: Bos taurus; test: Activation of bovine brain cAMP-dependent protein kinase assessed as transfer of p32 to histone using [gamma-32P]ATP at 10^-5 M relative to cAMP triester; how it was run: as §1
[5] = organism: Bos taurus; test: Activation of bovine brain cAMP-dependent protein kinase assessed as transfer of p32 to histone using [gamma-32P]ATP at 10^-4 M relative to cAMP triester; how it was run: as §1
[6] = Retardation factor, Rf of the compound in ClCH2CH2Cl-EtOH solvent
[7] = Retardation factor, Rf of the compound in […] solvent; assay type: physicochemical
[8] = test system: C6; test: Drug uptake in rat C6 cells assessed as cAMP level per of protein at 10^-4 M after 90 mins; assay type: ADME, cell-based; settings: c6, 1.5 h, 100 µM
How it was run: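 C6 glioma cells were grown in DME with 10% newborn calf serum at 37 °C under 10% CO2 and treated with triester plus theophylline. After 90 min, internal cAMP was measured by Gilman's method and related to protein, using a bovine serum albumin standard.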

[9] = test system: C6; test: Drug uptake in rat C6 cells assessed as morphologically differentiation at 10^-4 M after 50 mins by microscopy; assay type: ADME, cell-based; settings: c6, 50 min, 100 µM
How it was run: (§2)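 Growing C6 rat glioma cells were kept in DME with 10% newborn calf serum at 37 °C under 10% CO2. Near-confluent plates (about 5-9 x 10^5 cells) were exposed to triester with theophylline on a constantly moving shaking table. The percentage of morphologically altered cells was estimated by microscopy at intervals, with an error of 5-10%.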

[10] = test system: C6; test: Drug uptake in rat C6 cells assessed as morphologically differentiation at 10^-4 M after 90 mins by microscopy; assay type: ADME, cell-based; settings: c6, 1.5 h, 100 µM; how it was run: as §2
[11] = test system: C6; test: Drug uptake in rat C6 cells assessed as morphologically differentiation at 10^-4 M after 20 mins by microscopy; assay type: ADME, cell-based; settings: c6, 20 min, 100 µM; how it was run: as §2
[12] = Half life in Mops buffer at pH 6.5 at 30 degC by liquid chromatography; assay type: physicochemical
How it was run: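 Triester was held in Mops buffer, pH 6.5, at 30 °C. Products were separated by LC with UV monitoring at 258 nm, using integration or an internal standard. Half-life came from a pseudo-first-order kinetic fit.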

[13] = Photolysis mediated drug hydrolysis assessed as half life under 366 nm irradiation by liquid chromatography; assay type: physicochemical
How it was run: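 The o-nitrobenzyl ester, 4 mM in Me2SO-phosphate buffer pH 7.1 (1:10 v/v), was irradiated at 366 nm with a 320 nm cut-off, at 37 °C and 6 cm from the source. Half-life was estimated from the rate of cAMP formation followed by LC.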

[14] = Half life in H2O at 5 uM at 50 degC by liquid chromatography; assay type: physicochemical; settings: water
[15] = test system: C6; test: Drug uptake in rat C6 cells assessed as cAMP level per of protein at 10^-3 M after 90 mins; assay type: ADME, cell-based; settings: c6, 1.5 h, 1000 µM
[16] = test system: C6; test: Drug uptake in rat C6 cells assessed as morphologically differentiation at 10^-3 M after 50 mins by microscopy; assay type: ADME, cell-based; settings: c6, 50 min, 1000 µM
[17] = test system: C6; test: Drug uptake in rat C6 cells assessed as morphologically differentiation at 10^-3 M after 20 mins by microscopy; assay type: ADME, cell-based; settings: c6, 20 min, 1000 µM
[18] = test system: C6; test: Drug uptake in rat C6 cells assessed as morphologically differentiation at 10^-3 M after 90 mins by microscopy; assay type: ADME, cell-based; settings: c6, 1.5 h, 1000 µM

Row | SMILES | Activity [1] | Ratio [2] | Ratio [3] | Ratio [4] | Ratio [5] | Rf [6] | Rf [7] | Activity [8] | Activity [9] | Activity [10] | Activity [11] | half-life [12] | half-life [13] | half-life at 5 µM [14] | Activity [15] | Activity [16] | Activity [17] | Activity [18]
1 | CO[P@@]1(=O)OC[C@H]2O[C@@H](n3cnc4c(N)ncnc43)[C@H](O)[C@@H]2O1 | 0% | – | – | – | – | – | – | – | – | – | – | – | – | – | – | – | – | –
2 | Nc1ncnc2c1ncn2[C@@H]1O[C@@H]2COP(=O)(OCc3ccccc3)O[C@H]2[C@H]1O (stereo partly specified) | – | 0.46 | 0.07 | 0.84 | 0.66 | – | – | – | – | – | – | – | – | – | – | – | – | –
3 | COP1(=O)OC[C@H]2O[C@@H](n3cnc4c(N)ncnc43)[C@H](O)[C@@H]2O1 (stereo partly specified) | – | 0.05 | 0 | 0.52 | 0.67 | 0.18 | 0.33 | – | – | – | – | – | – | – | – | – | – | –
4 | NC[C@H](O)c1ccc(O)c(O)c1.O=C(O)C(O)C(O)C(=O)O | – | – | – | – | – | – | – | 250 pmol/mg | 80% | 90% | 50% | – | – | – | – | – | – | –
5 | CCO[P@@]1(=O)OC[C@H]2O[C@@H](n3cnc4c(N)ncnc43)[C@H](O)[C@@H]2O1 | 0% | 0 | 0 | 0.06 | 0.14 | 0.3 | 0.4 | – | – | – | – | 9.5 h | – | – | – | – | – | –
6 | Nc1ncnc2c1ncn2[C@@H]1O[C@@H]2CO[P@@](=O)(OCc3ccccc3[N+](=O)[O-])O[C@H]2[C@H]1O | 90% | 0.04 | 0 | 0.59 | 1.28 | 0.26 | 0.39 | – | – | – | – | 3 h | 0.867 h | 83 h | – | – | – | –
7 | Nc1ncnc2c1ncn2[C@@H]1O[C@@H]2CO[P@](=O)(OCc3ccccc3[N+](=O)[O-])O[C@H]2[C@H]1O | 90% | 0 | 0 | 0.05 | 0.34 | 0.39 | 0.44 | – | – | – | – | 9.5 h | 1.1 h | 300 h | – | – | – | –
8 | Nc1ncnc2c1ncn2[C@@H]1O[C@@H]2COP(=O)(OCc3ccccc3)O[C@H]2[C@H]1O (single isomer, unassigned) [listing 1 of 2 here] | – | 0.09 | 0 | 0.59 | 0.45 | – | – | – | – | – | – | – | – | – | – | – | – | –
9 | CCO[P@]1(=O)OC[C@H]2O[C@@H](n3cnc4c(N)ncnc43)[C@H](O)[C@@H]2O1 | 0% | 0 | 0 | 0.06 | 0.58 | 0.19 | 0.35 | – | – | – | – | 3 h | – | – | – | – | – | –
10 | CO[P@]1(=O)OC[C@H]2OC(n3cnc4c(N)ncnc43)[C@H](O)[C@@H]2O1 (single isomer, unassigned) | 0% | – | – | – | – | – | – | – | – | – | – | – | – | – | – | – | – | –

Continued, values first:

Row | Activity [1] | Ratio [2] | Ratio [3] | Ratio [4] | Ratio [5] | Rf [6] | Rf [7] | Activity [8] | Activity [9] | Activity [10] | Activity [11] | half-life [12] | half-life [13] | half-life at 5 µM [14] | Activity [15] | Activity [16] | Activity [17] | Activity [18] | SMILES
11 | 90% | 0.04 | 0 | 0.49 | 1.01 | 0.25 | 0.37 | – | – | – | – | 3 h | – | 73 h | – | – | – | – | Nc1ncnc2c1ncn2[C@@H]1O[C@@H]2CO[P@@](=O)(OCc3ccc([N+](=O)[O-])cc3)O[C@H]2[C@H]1O
12 | 90% | – | – | – | – | 0.39 | 0.46 | – | – | – | – | 9.5 h | – | 2.2 h | – | – | – | – | Nc1ncnc2c1ncn2[C@@H]1O[C@@H]2COP(=O)(OCc3ccccc3)O[C@H]2[C@H]1O (single isomer, unassigned) [listing 2 of 2 here]
13 | 90% | 0 | 0 | 0.24 | 0.54 | 0.34 | 0.43 | – | – | – | – | 9.5 h | – | 240 h | – | – | – | – | Nc1ncnc2c1ncn2[C@@H]1O[C@@H]2CO[P@](=O)(OCc3ccc([N+](=O)[O-])cc3)O[C@H]2[C@H]1O
14 | 90% | 0.49 | 0.03 | 1 | 1.22 | 0.25 | 0.35 | – | – | – | – | 3 h | – | 0.5 h | – | – | – | – | Nc1ncnc2c1ncn2[C@@H]1O[C@@H]2CO[P@@](=O)(OCc3ccccc3)O[C@H]2[C@H]1O
15 | 90% | – | – | – | – | 0.26 | 0.45 | 70 pmol/mg | 30% | 80% | 10% | 9.5 h | – | 0.1 h | 225 pmol/mg | 60% | 20% | 90% | Cc1ccc(CO[P@@]2(=O)OC[C@H]3O[C@@H](n4cnc5c(N)ncnc54)[C@H](O)[C@@H]3O2)cc1
